Results as given in article PMC13487472 (Blood, 2026).

Tested on: ALL-SIL
Experiment: CTG assay in ALL-SIL
Type: cell-based
Conditions: ABL-fusion-positive cell line, 72 hrs
Method in brief: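 After 72 h, an equal volume of CellTiter-Glo was added and luminescence read as an ATP-based proxy for cell number. Signals were normalised to DMSO controls; triplicates; LC50 fitted with a 4-parameter dose-response model.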

**Q.** With `Cc1nc(Nc2ncc(C(=O)Nc3c(C)cccc3Cl)s2)cc(N2CCN(CCO)CC2)n1` [dasatinib] as the compound, how does the “Cytotoxicity in ALL-SIL” value read?
**A.** Its value is “highly sensitive”.
